Laboratory results from ChEMBL document CHEMBL1240409, “Design, synthesis and evaluation of (E)-alpha-benzylthio chalcones as novel inhibitors of BCR-ABL kinase” (Bioorg Med Chem, 2010).

Experiments:
[1] = system: K562; test: Growth inhibition of human K562 cells expressing p210Bcr/Abl after 96 hrs by trypan blue exclusion assay; assay type: functional, cell-based; settings: K562, 96 h
Procedure, shortened: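 K562 cells were kept in RPMI with 10% FBS and penicillin–streptomycin at 37 °C under 5% CO2. Cells were seeded at 1 × 10^5 cells/mL with a range of compound concentrations, using DMSO as the negative control. After 96 h, viability was counted by Trypan blue exclusion and expressed as percent of DMSO control to derive GI50.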

[2] = system: DU-145; test: Growth inhibition of human DU145 cells after 96 hrs by trypan blue exclusion assay; assay type: functional; settings: DU-145, 96 h

SMILES	GI50 [1]	GI50 [2]
CCOc1ccc(/C=C(/Sc2ccccc2Cl)C(=O)c2ccc(Cl)cc2)cc1OC	1 µM	50 µM
COc1ccc(/C=C(/Sc2ccc(C)cc2)C(=O)c2ccc(Br)cc2)cc1	10 µM	50 µM
O=C(/C(=C\c1cccc(Cl)c1Cl)SCc1ccc(Cl)cc1)c1ccc(Cl)cc1	1 µM	10 µM
O=C(/C(=C\c1ccc(O)c([N+](=O)[O-])c1)SCc1ccc(Br)cc1)c1ccc(Br)cc1	10 µM	10 µM
O=C(/C(=C\c1cc(Cl)cc(Cl)c1Cl)Sc1ccccc1Br)c1ccc(Cl)cc1	50 µM	25 µM
COc1ccc(/C=C(/Sc2ccc(Br)cc2)C(=O)c2ccc(Br)cc2)c(F)c1	1 µM	20 µM
O=C(/C(=C\c1c(O)cc(O)cc1O)SCc1ccc(Cl)cc1)c1ccc(Cl)cc1	> 100 µM	> 100 µM
Cc1ccc(C)c(/C=C(/Sc2ccc(Br)cc2)C(=O)c2ccc(Cl)cc2)c1	10 µM	10 µM
Cc1ccc(/C=C(\C(=O)c2ccc(Cl)cc2)S(=O)(=O)Cc2ccc(Cl)cc2)s1	1 µM	1 µM
Cc1ccc(S/C(=C/c2ccc(Br)cc2)C(=O)c2ccc(Cl)cc2)cc1	50 µM	25 µM
O=C(O)c1ccc(C(=O)/C(=C\c2ccc(Cl)c([N+](=O)[O-])c2)SCc2ccc(C(F)(F)F)cc2)cc1	1 µM	1 µM
O=C(/C(=C\c1ccccc1OCc1ccccc1)Sc1ccc(F)cc1)c1ccc(Cl)cc1	1 µM	1 µM
COc1cc(OC)c(C=C(SCc2ccccc2Cl)C(=O)c2ccc(Cl)cc2)c(OC)c1	10 µM	25 µM
Cc1ccc(S(=O)(=O)/C(=C/c2c(O)cc(O)cc2O)C(=O)c2ccc(Br)cc2)cc1	> 100 µM	> 100 µM
Cc1ccc(C(=O)/C(=C\c2ccc(N(C)C)cc2)S(=O)(=O)c2ccc(Cl)cc2)cc1	50 µM	50 µM
O=C(O)c1ccc(C(=O)/C(=C\c2ccc(Br)cc2)SCc2ccc(F)cc2)cc1	> 100 µM	> 100 µM
O=C(/C(=C\c1cc(Cl)cc(Cl)c1Cl)SCc1ccc(Cl)cc1)c1ccc(Br)cc1	1 µM	1 µM
CCOc1ccc(/C=C(\C(=O)c2ccc(Cl)cc2)S(=O)(=O)Cc2ccccc2Cl)cc1OC	1 µM	10 µM
O=C(/C(=C\c1ccc(Br)cc1)SCc1ccc(F)cc1)c1ccc(Br)cc1	1 µM	25 µM
O=C(/C(=C\c1c[nH]c2ccccc12)S(=O)(=O)c1ccc(Br)cc1)c1ccc(Br)cc1	25 µM	25 µM
Cc1ccc(/C=C(\C(=O)c2ccc(Cl)cc2)S(=O)(=O)Cc2ccc(F)cc2)s1	50 µM	50 µM

SMILES	GI50 [1]	GI50 [2]
O=C(/C(=C\c1ccc(Cl)cc1Cl)Sc1ccc(Br)cc1)c1ccc(Br)cc1	1 µM	1 µM
COc1ccc(/C=C(\C(=O)c2ccc(Br)cc2)S(=O)(=O)Cc2ccc(F)cc2)cc1	25 µM	25 µM
O=C(/C(=C\c1ccc(O)cc1O)Sc1ccccc1Br)c1ccc(Cl)cc1	50 µM	50 µM
Cc1ccc(/C=C(/SCc2ccc(Cl)cc2)C(=O)c2ccc(Cl)cc2)s1	50 µM	50 µM
O=C(/C(=C\c1ccc(Cl)cc1)S(=O)(=O)c1ccc(Br)cc1)c1ccc(Br)cc1	50 µM	50 µM
Cc1ccc(CS/C(=C/c2ccc(N(C)C)cc2)C(=O)c2ccc(Cl)cc2)cc1	15 µM	> 100 µM
CN(C)c1ccc(/C=C(/SCc2ccc(Cl)cc2)C(=O)c2ccc(Cl)cc2)cc1	10 µM	> 100 µM
O=C(/C(=C\c1ccc(O)cc1O)Sc1ccc(Br)cc1)c1ccc(Cl)cc1	25 µM	50 µM
Cc1ccsc1/C=C(/SCc1ccc(F)cc1)C(=O)c1ccc(Cl)cc1	50 µM	50 µM
Cc1ccc(CS/C(=C/c2sccc2C)C(=O)c2ccc(Cl)cc2)cc1	10 µM	10 µM
Cc1ccc(S(=O)(=O)/C(=C/c2ccc(O)c([N+](=O)[O-])c2)C(=O)c2ccc(Cl)cc2)cc1	25 µM	25 µM
COc1cc(OC)c(/C=C(\C(=O)c2ccc(Br)cc2)S(=O)(=O)c2ccc(C)cc2)c(OC)c1	> 100 µM	> 100 µM
Cc1ccc(CS(=O)(=O)/C(=C/c2cc(C)cc(C)c2)C(=O)c2ccc(Cl)cc2)cc1	10 µM	10 µM
CSc1ccc(/C=C(\C(=O)c2ccc(Cl)cc2)S(=O)(=O)Cc2ccc(C)cc2)cc1	25 µM	10 µM
O=C(/C(=C\c1ccc([N+](=O)[O-])c(O)c1)Sc1ccc(Br)cc1)c1c(F)c(F)c(F)c(F)c1F	1 µM	1 µM
CSc1ccc(/C=C(/SCc2ccc(C)cc2)C(=O)c2ccc(Cl)cc2)cc1	10 µM	25 µM
Cc1ccc(/C=C(/SCc2ccc(Cl)cc2)C(=O)c2ccc([N+](=O)[O-])cc2)s1	25 µM	25 µM
COc1ccc(/C=C(/Sc2ccccc2Cl)C(=O)c2ccc(Cl)cc2)c(OC)c1OC	1 µM	10 µM
CN(C)c1ccc(/C=C(/SCc2ccc(Cl)cc2)C(=O)c2ccc(Br)cc2)cc1	1 µM	10 µM
COc1ccccc1/C=C(/SCc1ccc(Cl)cc1)C(=O)c1ccc([N+](=O)[O-])cc1	1 µM	10 µM
O=C(O)c1ccc(C(=O)/C(=C\c2ccc([N+](=O)[O-])c(O)c2)SCc2ccc(Br)cc2)cc1	1 µM	10 µM

SMILES	GI50 [1]	GI50 [2]
COc1cc(OC)c(/C=C(/Sc2ccc(C)cc2)C(=O)c2ccc(Br)cc2)c(OC)c1	50 µM	> 100 µM
CSc1ccc(/C=C(/SCc2ccc(Cl)cc2)C(=O)c2ccc(Cl)cc2)cc1	1 µM	25 µM
Cc1ccc(S(=O)(=O)/C(=C/c2ccc(C)s2)C(=O)c2ccc(Br)cc2)cc1	50 µM	25 µM
CN(C)c1ccc(/C=C(/SCc2ccc(Br)cc2)C(=O)c2ccc(C(=O)O)cc2)cc1	50 µM	50 µM
Cc1ccc(/C=C(/SCc2ccc(Cl)cc2Cl)C(=O)c2ccc(Cl)cc2)s1	50 µM	50 µM
O=C(/C(=C\c1ccc(O)c([N+](=O)[O-])c1)SCc1ccc(Br)cc1)c1c(F)c(F)c(F)c(F)c1F	10 µM	10 µM
Cc1ccc(CS(=O)(=O)/C(=C/c2ccc(N(C)C)cc2)C(=O)c2ccc(Cl)cc2)cc1	50 µM	50 µM
O=C(/C(=C\c1ccc(Cl)cc1)Sc1ccc(Cl)cc1)c1ccc(Cl)cc1	1 µM	1 µM
O=C(/C(=C\c1ccc(F)c([N+](=O)[O-])c1)SCc1ccc(F)cc1)c1ccc(SCc2ccc(F)cc2)c([N+](=O)[O-])c1	1 µM	25 µM
Cc1ccc(CS(=O)(=O)/C(=C/c2ccc(Br)cc2)C(=O)c2ccc(Cl)cc2)cc1	10 µM	25 µM
O=C(/C(=C\c1ccc(Br)c([N+](=O)[O-])c1)S(=O)(=O)c1ccc(Br)cc1)c1ccc(Br)cc1	10 µM	10 µM
O=C(/C(=C\c1csc([N+](=O)[O-])c1)S(=O)(=O)c1ccc(Br)cc1)c1ccc(Br)cc1	1 µM	1 µM
COc1ccccc1/C=C(\C(=O)c1ccc(Cl)cc1)S(=O)(=O)Cc1ccc(Cl)cc1	25 µM	25 µM
COc1ccc(/C=C(/SCc2ccc(F)cc2)C(=O)c2ccc(C(=O)O)cc2)cc1O	1 µM	10 µM
O=C(/C(=C\c1ccc(Oc2ccccc2)cc1)SCc1ccccc1Cl)c1ccc(Cl)cc1	1 µM	1 µM
O=C(/C(=C\c1ccc(Br)cc1)Sc1ccc(Br)cc1)c1ccc(Cl)cc1	1 µM	1 µM
COc1cc(OC)c(/C=C(\C(=O)c2ccc([N+](=O)[O-])cc2)S(=O)(=O)Cc2ccc(Cl)cc2)c(OC)c1	10 µM	10 µM
O=C(/C(=C\c1c(O)cc(O)cc1O)S(=O)(=O)c1ccccc1Br)c1ccc(Br)cc1	50 µM	50 µM
Cc1ccc(S/C(=C/c2ccc(F)cc2F)C(=O)c2ccc(Br)cc2)cc1	> 100 µM	> 100 µM
O=C(/C(=C\c1ccc(Cl)cc1)SCc1ccc(F)cc1)c1ccc(Cl)cc1	1 µM	10 µM
